The source of these data is the array DNA melting data of Ke et al. (doi:10.1101/2024.01.08.574731).

The nature of series [1]: melting temperature; fluorescence melt of hairpins on a sequencing array, two-state fit, raised by 9.35 °C to match UV melts. The settings on record: sodium 0.088 M. In outline:
(§1)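 Bootstrapped two-state fits yielded melting temperature and folding enthalpy for library hairpins. Cy3 fluorescence, with annealed Cy3 and quencher oligos, was imaged on a sequenced MiSeq flow cell in 50 mM Na-HEPES pH 8.0, 25 mM NaCl in 2.5 °C steps up to 60 °C, and normalised to pre-quench Cy3 and to control constructs. Four replicates were combined by inverse variance, and fitted temperatures were raised by 9.35 °C to match UV melts.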

Series [2] can be described thus: folding enthalpy; higher = less favourable; fluorescence melt of hairpins on a sequencing array, two-state fit. To be noted: sodium 0.088 M. In outline:
as §1

CGAGACGGAAACGTTTCG (((.(((....))).))): the Tm in series [1] stood at 49.6 °C. Further, the folding enthalpy in series [2] was -41.5 kcal/mol.

Take CGAGCCCGGAAACGGTCG (((..(((....)))))): the Tm in series [1] was 37.5 °C. For the same sequence, the folding enthalpy in series [2] was -20.9 kcal/mol.

In the case of CGAGCGGAAACGCAGTCG ((((((....)))..))), the Tm in series [1] was found to be 38.1 °C. The folding enthalpy in series [2] is -13.6 kcal/mol.

As to CGAGCGGAAACGCCTTCG ((((((....)))..))), the Tm in series [1] turned out to be 32 °C. Moreover, in series [2], the folding enthalpy is -10.7 kcal/mol.

For CGAGCGGAAACGCGGTCG ((((((....)))..))), in series [1], the Tm worked out at 52.8 °C. For the same sequence, the folding enthalpy in series [2] was -14.9 kcal/mol.

In the case of CGAGGACGGAAACGTTCG (((..(((....)))))), the Tm in series [1] came out at 43.1 °C. Also, the folding enthalpy in series [2] was -19.8 kcal/mol.

On to CGAGGCCGGAAACGGTCG (((..(((....)))))), for which the Tm in series [1] was found to be 48.5 °C. In series [2], the folding enthalpy was -19.7 kcal/mol.

With CGAGGGCGGAAACGCTCG (((..(((....)))))), the Tm in series [1] is 48.5 °C. Moreover, the folding enthalpy in series [2] is -16.9 kcal/mol.

In the case of CGATCCGGAAACGGTTCG (((.(((....))).))), in series [1], the Tm came out at 49.8 °C. Further, the folding enthalpy in series [2] is -32 kcal/mol.

With CGATCGCGGAAACGCTCG (((..(((....)))))), the Tm in series [1] stood at 36.8 °C. In series [2], the folding enthalpy is -15.4 kcal/mol.

Consider CGATGTCGGAAACGATCG (((..(((....)))))), for which, in series [1], the Tm was 36.2 °C. In series [2], the folding enthalpy is -17.3 kcal/mol.

Consider CGATTGAAAAATCG (((((....))))), for which the Tm in series [1] came out at 46 °C. Besides, the folding enthalpy in series [2] is -27.8 kcal/mol.

Turning to CGCACCGGAAACGGAGCG (((.(((....))).))), the Tm in series [1] is 60.9 °C. In addition, in series [2], the folding enthalpy is -37.2 kcal/mol.

Take CGCACGGAAACGTAAGCG ((((((....)))..))): in series [1], the Tm worked out at 46.4 °C. The folding enthalpy in series [2] is -34.5 kcal/mol.

As to CGCACGGAAACGTAGCG ((((((....))).))), the Tm in series [1] is 53.8 °C. In series [2], the folding enthalpy is -30.4 kcal/mol.

On to CGCACGGAAACGTCGCG ((((((....))).))), for which the Tm in series [1] was 51.1 °C. In series [2], the folding enthalpy is -35.8 kcal/mol.

For CGCACGGAAACGTTGCG ((((((....))).))), the Tm in series [1] is 55.1 °C. Further, in series [2], the folding enthalpy is -37.7 kcal/mol.

Take CGCAGGCGGAAACGCGCG (((..(((....)))))): in series [1], the Tm worked out at 56.2 °C. For the same sequence, the folding enthalpy in series [2] was -23 kcal/mol.

Regarding CGCATCGGAAACGACGCG (((.(((....))).))), in series [1], the Tm amounted to 51.6 °C. Besides, the folding enthalpy in series [2] was -41.2 kcal/mol.

As for CGCATGAAAATGCG (((((....))))), the Tm in series [1] was 67.6 °C. In addition, the folding enthalpy in series [2] was -24.9 kcal/mol.

On to CGCCCACGGAAACGTGCG (((..(((....)))))), for which the Tm in series [1] was 37.1 °C. For the same sequence, the folding enthalpy in series [2] was -12.3 kcal/mol.

For CGCCCCCGGAAACGGGCG (((..(((....)))))), in series [1], the Tm came to 54.3 °C. Also, the folding enthalpy in series [2] is -13.8 kcal/mol.

For CGCCCGGAAACGGACGCG ((((((....)))..))), the Tm in series [1] amounted to 50.2 °C. Also, in series [2], the folding enthalpy is -12.2 kcal/mol.

Take CGCCCGGAAACGGAGGCG ((((((....)))..))): in series [1], the Tm is 53.8 °C. In addition, the folding enthalpy in series [2] is -32.5 kcal/mol.

Consider CGCCCGGAAACGGGGGCG ((((((....)))..))), for which, in series [1], the Tm was 68.6 °C. Moreover, the folding enthalpy in series [2] was -12.5 kcal/mol.

For the sequence CGCCCGGAAACGGTGGCG ((((((....)))..))), the Tm in series [1] worked out at 54.9 °C. Moreover, the folding enthalpy in series [2] is -28.6 kcal/mol.

In the case of CGCCGCGGAAACGCCGCG (((.(((....))).))), the Tm in series [1] was 63.6 °C. Moreover, the folding enthalpy in series [2] was -14.9 kcal/mol.

CGCGAACGGAAACGTGCG (((..(((....)))))): the Tm in series [1] is 49.6 °C. Moreover, the folding enthalpy in series [2] was -47.6 kcal/mol.

In the case of CGCGCGGAAACGCAGGCG ((((((....)))..))), the Tm in series [1] was 57.2 °C. Moreover, the folding enthalpy in series [2] was -28.6 kcal/mol.

For CGCGCGGAAACGCGAGCG ((((((....)))..))), the Tm in series [1] came to 60.7 °C. In addition, in series [2], the folding enthalpy was -12.1 kcal/mol.

Regarding CGCGCGGAAACGCTGCG ((((((....))).))), the Tm in series [1] is 57.1 °C. For the same sequence, in series [2], the folding enthalpy was -26.9 kcal/mol.

Regarding CGCGCTCGGAAACGAGCG (((..(((....)))))), the Tm in series [1] stood at 67.6 °C. Besides, the folding enthalpy in series [2] was -7.49 kcal/mol.

On to “CGCGGAAAAACAACAACCGCG ((.................))”, for which, in series [1], the Tm stood at 44.5 °C. In series [2], the folding enthalpy is -25.1 kcal/mol.

CGCGGAAAAACAACCGCG ((..............)): the Tm in series [1] amounted to 49.8 °C. Besides, in series [2], the folding enthalpy was -26.4 kcal/mol.

In the case of CGCGGAAATCTCCGCG ((((((....)))))), in series [1], the Tm worked out at 62.2 °C. In series [2], the folding enthalpy is -40.2 kcal/mol.

Take CGCGGAAATGTCCGCG ((((((....)))))): the Tm in series [1] came out at 69.1 °C. In series [2], the folding enthalpy is -32.5 kcal/mol.

For CGCGGAACAATCCGCG ((((((....)))))), in series [1], the Tm turned out to be 61.5 °C. Moreover, in series [2], the folding enthalpy is -37 kcal/mol.
